Test results published in ChEMBL document CHEMBL4033779 (J Med Chem, 2018).
Converted amounts (≈) assume the structure as drawn.

Tests used:
Cytochrome P450 3A4 = Cytochrome P450 3A4 (Homo sapiens, UniProt P08684); experiment: Inhibition of CYP3A4 (unknown origin); assay type: ADME
[1] = system: Human immunodeficiency virus 1; experiment: Antiviral activity against HIV 1 isolate JRFL by single cycle infectivity assay; assay type: functional; settings: Human immunodeficiency virus 1, isolate JRFL
How it was run: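 HEK293T producer cells cotransfected with a proviral HIV-1 LAI-Δenv-luc plasmid (firefly luciferase in place of env) and an LTR-driven JR-FL env plasmid. The resulting pseudotyped virions complete only one replication round; infection is read out as luciferase signal.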

[2] = system: Simian immunodeficiency virus; experiment: Antiviral activity against SIV; assay type: functional
[3] = system: Human immunodeficiency virus 2; experiment: Antiviral activity against HIV2; assay type: functional
[4] = Aqueous solubility of the compound; assay type: physicochemical; settings: buffer
[5] = Oral bioavailability in cynomolgus monkey at 10 mg/kg; assay type: ADME, organism-based, Macaca fascicularis; settings: in vivo
How it was run: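 Oral dose of 10 mpk given as a solution in PEG 400/ethanol.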

[6] = Oral bioavailability in rat at 1 mg/kg; assay type: ADME, organism-based; settings: in vivo
How it was run: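 Rat oral dosing at 1 mpk as a nanosuspension.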

[7] = Aqueous solubility of the compound at pH 7.4; assay type: physicochemical
Homo sapiens [8] = species on record: Homo sapiens; experiment: Half life in human assessed as 1-(4-benzoylpiperazin-1-yl)-2-(4,7-dimethoxy-1H-pyrrolo[2,3-c]pyridin-3-yl)ethane-1,2-dione level; assay type: ADME
How it was run: (§1)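 Healthy volunteers received the phosphonooxymethyl prodrug orally over 25 to 800 mg. Plasma levels of the released parent were followed to derive tmax and t1/2.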

Homo sapiens [9] = species on record: Homo sapiens; experiment: Tmax in human assessed as 1-(4-benzoylpiperazin-1-yl)-2-(4,7-dimethoxy-1H-pyrrolo[2,3-c]pyridin-3-yl)ethane-1,2-dione level; assay type: ADME; how it was run: as §1
[10] = system: Human immunodeficiency virus 1; experiment: Antiviral activity against HIV-1 Bal infected in human PM1 cells harboring CCR5 co-receptor after 4 to 6 days by p24 ELISA; assay type: functional, cell-based; settings: Human immunodeficiency virus 1, Bal
[11] = system: Human immunodeficiency virus 1; experiment: Antiviral activity against HIV1 infected in human assessed as decrease in viral load in plasma at 800 mg bid measured on day 8; assay type: functional
How it was run: (§2)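 Eight-day monotherapy in HIV-1-infected subjects: 800 or 1800 mg given BID with a high-fat meal (n = 12 per arm, placebo n = 6). Plasma viral load was measured on day 8 and reported as mean decline in log10 copies/mL.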

[12] = system: Human immunodeficiency virus 1; experiment: Antiviral activity against HIV-1 JR-FL infected in human PM1 cells harboring CCR5 co-receptor after 4 to 6 days by p24 ELISA; assay type: functional, cell-based; settings: Human immunodeficiency virus 1, JR-FL
[13] = system: Human immunodeficiency virus 1; experiment: Antiviral activity against HIV-1 89.6 infected in human PM1 cells harboring dual co-receptors after 4 to 6 days by p24 ELISA; assay type: functional, cell-based; settings: Human immunodeficiency virus 1, 89.6, PM1
[14] = system: Human immunodeficiency virus 1; experiment: Inhibition of [3H]BMS-488043 binding to HIV-1 isolate JRFL gp120 assessed as association half life after 60 mins by scintillation counting method
[15] = system: Human immunodeficiency virus 1; experiment: Antiviral activity against HIV-1 LAI infected in human MT2 cells harboring CXCR4 co-receptor after 4 to 6 days; assay type: functional, cell-based; settings: Human immunodeficiency virus 1, LAI
[16] = Protein binding in human plasma; assay type: ADME, cell-free; settings: read-out: PPB (converted)
[17] = Inhibition of [3H]BMS-488043 binding to HIV-1 isolate JRFL gp120 after 60 mins by scintillation counting method; parameters: species or system Human immunodeficiency virus 1
[18] = system: Human immunodeficiency virus 1; experiment: Antiviral activity against HIV-1 RF infected in human MT2 cells harboring CXCR4 co-receptor after 4 to 6 days; assay type: functional, cell-based; settings: Human immunodeficiency virus 1, RF
[19] = system: Human immunodeficiency virus 1; experiment: Antiviral activity against HIV-1 isolate MN infected in human MT2 cells harboring CXCR4 co-receptor after 4 to 6 days; assay type: functional, cell-based; settings: Human immunodeficiency virus 1, isolate MN
[20] = Competitive inhibition of soluble CD4 binding to HIV-1 gp120 after 2 hrs by ELISA; parameters: species or system Human immunodeficiency virus 1
[21] = system: Human immunodeficiency virus 1; experiment: Antiviral activity against HIV-1 NL4 - 3 infected in human MT2 cells harboring CXCR4 co-receptor after 4 to 6 days; assay type: functional, cell-based; settings: Human immunodeficiency virus 1, NL4 - 3, MT2
[22] = system: Human immunodeficiency virus 1; experiment: Antiviral activity against HIV-1 SF-162 infected in human PM1 cells harboring CCR5 co-receptor after 4 to 6 days by p24 ELISA; assay type: functional, cell-based; settings: Human immunodeficiency virus 1, SF-162
[23] = Dissociation constant, pKa of the compound; assay type: physicochemical
[24] = system: Human immunodeficiency virus 1; experiment: Antiviral activity against HIV1 infected in human assessed as decrease in viral load in plasma at 1800 mg bid measured on day 8; assay type: functional; how it was run: as §2
[25] = system: Human immunodeficiency virus 1; experiment: Inhibition of [3H]BMS-488043 binding to HIV-1 isolate JRFL gp120 assessed as dissociation half life incubated for 60 mins followed by CD4 addition by scintillation counting method
[26] = Half life in human administered as capsule; assay type: ADME; settings: po
[27] = system: Human immunodeficiency virus 1; experiment: Antiviral activity against HIV-1 3B infected in human MT2 cells harboring CXCR4 co-receptor after 4 to 6 days; assay type: functional, cell-based; settings: Human immunodeficiency virus 1, 3B
[28] = system: Human immunodeficiency virus 1; experiment: Antiviral activity against HIV-1 isolate CRF01_AE by p24 ELISA; assay type: functional; settings: Human immunodeficiency virus 1, isolate CRF01_AE
[29] = system: Human immunodeficiency virus 1; experiment: Antiviral activity against HIV-1 subtype F by p24 ELISA; assay type: functional; settings: Human immunodeficiency virus 1, subtype F
[30] = Aqueous solubility of the compound at pH 2 to 9; assay type: physicochemical
[31] = system: Human immunodeficiency virus 1; experiment: Antiviral activity against HIV-1 subtype B by p24 ELISA; assay type: functional; settings: Human immunodeficiency virus 1, subtype B
[32] = system: Human immunodeficiency virus 1; experiment: Antiviral activity against HIV-1 subtype A by p24 ELISA; assay type: functional; settings: Human immunodeficiency virus 1, subtype A
[33] = system: Human immunodeficiency virus 1; experiment: Antiviral activity against HIV-1 F1 by p24 ELISA; assay type: functional; settings: Human immunodeficiency virus 1, F1
[34] = Oral bioavailability in rat dosed as suspension; assay type: ADME, organism-based; settings: in vivo
[35] = system: Human immunodeficiency virus 1; experiment: Antiviral activity against HIV-1 isolate CRF_BF by p24 ELISA; assay type: functional; settings: Human immunodeficiency virus 1, isolate CRF_BF
[36] = system: Human immunodeficiency virus 1; experiment: Antiviral activity against HIV-1 isolate CRF02_AG by p24 ELISA; assay type: functional; settings: Human immunodeficiency virus 1, isolate CRF02_AG
[37] = system: Human immunodeficiency virus 1; experiment: Antiviral activity against HIV-1 subtype C by p24 ELISA; assay type: functional; settings: Human immunodeficiency virus 1, subtype C
[38] = Solubility of the compound in acetonitrile; assay type: physicochemical
[39] = Aqueous solubility of the compound at pH 1.5 to 8.2; assay type: physicochemical
How it was run: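 Aqueous solubility measured over pH 1.5−8.2 at room temperature.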

Canis familiaris = experiment: Oral bioavailability in dog assessed as 1-(4-benzoylpiperazin-1-yl)-2-(4-methoxy-7-(3-methyl-1H-1,2,4-triazol-1-yl)-1H-pyrrolo[2,3-c]pyridin-3-yl)ethane-1,2-dione level; assay type: ADME, organism-based, Canis lupus familiaris; settings: in vivo
Rhesus monkey = experiment: Oral bioavailability in monkey assessed as 1-(4-benzoylpiperazin-1-yl)-2-(4-methoxy-7-(3-methyl-1H-1,2,4-triazol-1-yl)-1H-pyrrolo[2,3-c]pyridin-3-yl)ethane-1,2-dione level; assay type: ADME, organism-based, Macaca mulatta; settings: in vivo
Rattus norvegicus = experiment: Oral bioavailability in rat assessed as 1-(4-benzoylpiperazin-1-yl)-2-(4-methoxy-7-(3-methyl-1H-1,2,4-triazol-1-yl)-1H-pyrrolo[2,3-c]pyridin-3-yl)ethane-1,2-dione level; assay type: ADME, organism-based; settings: in vivo
Homo sapiens [40] = species on record: Homo sapiens; experiment: Half life in human assessed as 1-(4-benzoylpiperazin-1-yl)-2-(4-methoxy-7-(3-methyl-1H-1,2,4-triazol-1-yl)-1H-pyrrolo[2,3-c]pyridin-3-yl)ethane-1,2-dione level; assay type: ADME

Sequence of Cytochrome P450 3A4 (P08684 whole entry): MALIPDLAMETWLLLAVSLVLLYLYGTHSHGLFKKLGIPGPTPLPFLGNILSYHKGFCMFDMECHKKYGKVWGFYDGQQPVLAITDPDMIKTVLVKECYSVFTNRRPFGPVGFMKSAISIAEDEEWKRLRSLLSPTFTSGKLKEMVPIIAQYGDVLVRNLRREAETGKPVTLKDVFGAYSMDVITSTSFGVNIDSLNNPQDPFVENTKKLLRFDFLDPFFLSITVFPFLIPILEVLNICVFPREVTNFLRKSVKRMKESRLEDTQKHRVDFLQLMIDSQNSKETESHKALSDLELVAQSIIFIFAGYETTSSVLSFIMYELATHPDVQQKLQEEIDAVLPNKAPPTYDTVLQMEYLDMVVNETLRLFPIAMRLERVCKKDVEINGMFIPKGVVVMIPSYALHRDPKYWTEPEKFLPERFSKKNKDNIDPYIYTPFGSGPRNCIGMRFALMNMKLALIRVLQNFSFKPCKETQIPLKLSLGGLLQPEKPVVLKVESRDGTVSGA

In the case of `COc1cnc(-n2cncn2)c2[nH]cc(C(=O)C(=O)N3CCN(C(=O)c4ccccc4)CC3)c12`, the IC50 (Cytochrome P450 3A4) is reported as 1000 nM and the EC50 [1] is reported as 0.21 nM.

In the case of `COc1cnc(-n2cc(C)cn2)c2[nH]cc(C(=O)C(=O)N3CCN(C(=O)c4ccccc4)CC3)c12`, the EC50 [1] is reported as 0.41 nM.

`O=C(C(=O)N1CCN(C(=O)c2ccccc2)CC1)c1c[nH]c2ccccc12` showed an EC50 [2] of over 200000 nM and an EC50 [3] of over 200000 nM.

Work on `O=C(C(=O)N1CCN(C(=O)c2ccccc2)CC1)c1c[nH]c2cccc(F)c12` yielded a solubility [4] of 5 µg/mL (≈ 13.2 µM), a bioavailability [5] of 100% and a bioavailability [6] of 4%.

With `COc1cnc(-n2ccc(C)n2)c2[nH]cc(C(=O)C(=O)N3CCN(C(=O)c4ccccc4)CC3)c12` the EC50 [1] was 0.11 nM.

With `O=C(C(=O)N1CCN(C(=O)c2ccccc2)CC1)c1c[nH]c2c(-n3ccnn3)ncc(F)c12` the solubility [7] was 7 µg/mL (≈ 15.6 µM).

Compound `COc1cnc(OC)c2c1c(C(=O)C(=O)N1CCN(C(=O)c3ccccc3)CC1)cn2COP(=O)(O)O.NCCCC[C@H](N)C(=O)O` has a t1/2 (Homo sapiens [8]) of 1.5 h and a Tmax (Homo sapiens [9]) of 0.5 to 1 h.

For `O=C(C(=O)N1CCN(C(=O)c2ccccc2)CC1)c1c[nH]c2c(-c3ncon3)ncc(F)c12`, the EC50 [1] was 1.3 nM.

Compound `COc1ncc(OC)c2c(C(=O)C(=O)N3CCN(C(=O)c4ccccc4)CC3)c[nH]c12` has an EC50 [10] of 23 nM, an Activity [11] of 0.72 log10/ml and an EC50 [12] of 3 nM. It also gave an EC50 [13] of at least 871 nM, a T1/2 [14] of 2 to 3 min and an EC50 [15] of 4.1 nM. The fraction unbound [16] was 0.05, the Kd [17] was 19.1 nM and the EC50 [18] was over 2000 nM. For the same compound, the EC50 [19] was over 1000 nM, the IC50 [20] was 87 nM and the EC50 [21] was 17.4 nM. The EC50 [22] was 4.7 nM, the pKa [23] was 2.9 to 9.3 and the Activity [24] was 0.96 log10/ml. The T1/2 [25] was 0.717 h, the half-life [26] was 10 h and the EC50 [27] was 160 nM.

Compound `COc1cnc(-n2cnc(C)n2)c2[nH]cc(C(=O)C(=O)N3CCN(C(=O)c4ccccc4)CC3)c12` has an EC50 [28] of over 100 nM, an EC50 [10] of 1.7 nM and an EC50 [29] of 0.1 nM. It also gave an EC50 [12] of 0.4 nM, an EC50 [13] of 57.6 nM and a solubility [30] of 20 µg/mL (≈ 42.2 µM). It also gave an EC50 [15] of 0.7 nM, an EC50 [31] of 0.34 nM and an EC50 [32] of 2.24 nM. It also gave an EC50 [18] of over 2000 nM, an EC50 [33] of 3.75 nM and an EC50 [21] of 2.2 nM. The bioavailability [34] was 52%, the EC50 [22] was 0.5 nM and the EC50 [35] was 3.09 nM. For the same compound, the T1/2 [25] was 7.63 h, the EC50 [1] was 0.14 nM and the EC50 [36] was 1.77 nM. It also gave an EC50 [37] of 1.14 nM.

In the case of `COc1cnc(Br)c2[nH]cc(C(=O)C(=O)N3CCN(C(=O)c4ccccc4)CC3)c12`, the solubility [38] is reported as under 500 µg/mL.

For `COc1cnc(-n2cnc(C)n2)c2c1c(C(=O)C(=O)N1CCN(C(=O)c3ccccc3)CC1)cn2COP(=O)(O)O.NC(CO)(CO)CO` [FOSTEMSAVIR TROMETHAMINE], the Activity [11] was under 1 log10/ml, the solubility [39] was over 11000 µg/mL and the bioavailability (Canis familiaris) was 80 to 122%. It also gave a bioavailability (Rhesus monkey) of 80 to 122%, a bioavailability (Rattus norvegicus) of 80 to 122% and a t1/2 (Homo sapiens [40]) of 1.5 h.

For `COc1cnc(-n2ccnn2)c2[nH]cc(C(=O)C(=O)N3CCN(C(=O)c4ccccc4)CC3)c12`, the EC50 [1] was 0.78 nM.

`COc1ccnc2[nH]cc(C(=O)C(=O)N3CCN(C(=O)c4ccccc4)C[C@H]3C)c12` showed a fraction unbound [16] of 0.27, an IC50 [20] of 100 nM and a pKa [23] of 2.9 to 9.6.
